Measured values from different studies.
Compare with care: the assays were run in different laboratories.
Chymotrypsinogen A: Chymotrypsinogen A (Bos taurus, UniProt P00766)
Toll-like receptor 1/2: Toll-like receptor 1/2 (Homo sapiens, UniProt O60603+Q15399)
lecA: PA-I galactophilic lectin (lecA, Pseudomonas aeruginosa, UniProt Q05097)
RORC: Nuclear receptor ROR-gamma (RORC, Homo sapiens, UniProt P51449)

The Ki of CCCC[C@H](NC(=O)[C@H](CCC(N)=O)NC(=O)[C@H](CO)NC(=O)CCCCCN)C(=O)N[C@@H](CCCBr)B(O)O is reported as 0.251 µM (Chymotrypsinogen A; enzyme activity, inhibitor, fluorescence).
With CNc1ccc([N+](=O)[O-])cc1-n1cnc(-c2cc(F)c(F)cc2F)c1 the EC50 was > 100 µM (Toll-like receptor 1/2; reporter gene, agonist).
With CCCC[C@H](NC(=O)[C@H](CCC(N)=O)NC(=O)[C@H](CO)NC(=O)C[C@@H](Cc1ccc2ccccc2c1)NC(=O)CCCCCN)C(=O)N[C@@H](CCCBr)B(O)O the Ki was 0.506 µM (Chymotrypsinogen A; enzyme activity, inhibitor, fluorescence).
For O=C(Cn1cc(CN2CCN(c3cc4c(cc3F)c(=O)c(C(=O)O)cn4C3CC3)CC2)nn1)Nc1ccc(S[C@@H]2O[C@H](CO)[C@H](O)[C@H](O)[C@H]2O)cc1, the Ki was 3.82 µM (lecA; ligand displacement, FP).
CNc1ccc([N+](=O)[O-])cc1-n1cnc(-c2ccc(F)cc2)c1 has an EC50 of 2.78 µM (Toll-like receptor 1/2; reporter gene, agonist).
OC[C@@H]1[C@@H](O)[C@H](O)[C@@H](O)[C@@H]2O[C@H]12 gave an IC50 of 0.35 µM (Beta-glucosidase (GBA2, Homo sapiens, UniProt Q9HCG7); enzyme activity, inhibitor; pH 5.5, lysate).
CNc1ccc([N+](=O)[O-])cc1-n1cnc(-c2ccc(C3CCCCC3)cc2)c1 gave an EC50 of 0.12 µM (Toll-like receptor 1/2; reporter gene, agonist).
NC(=O)C1=CN([C@@H]2O[C@H](COP(=O)(O)OP(=O)(O)OC[C@H]3O[C@@H](n4cnc5c(N)ncnc54)[C@H](O)[C@@H]3O)[C@@H](O)[C@H]2O)C=CC1 has a Ki of 12 µM (ADH1 (Saccharomyces cerevisiae, UniProt P00330, H16R); enzyme activity, inhibitor).
O=S(=O)(c1cccc(C(F)(F)F)c1)N1c2cc(OCc3c(Cl)cncc3Cl)ccc2CC1C(F)(F)F (centres unmarked) has an IC50 of 0.15 µM (RORC; ligand displacement, radioligand).
CNc1ccc(C#N)cc1-n1cnc(-c2ccc([N+](=O)[O-])cc2)c1 has an EC50 of 11 µM (Toll-like receptor 1/2; reporter gene, agonist).
For O=S(=O)(c1cccc(C(F)(F)F)c1)N1CCc2ccc(OCc3c(F)cncc3Cl)cc21, the IC50 was 0.23 µM (RORC; ligand displacement, radioligand).
The EC50 of CNc1ccc([N+](=O)[O-])cc1-n1cnc(-c2ccc(C#N)cc2)c1 is reported as 0.21 µM (Toll-like receptor 1/2; reporter gene, agonist).
CC[C@H](C)[C@H](NC(=O)[C@H](Cc1ccccc1)NC(=O)[C@H](CCC(=O)O)NC(=O)[C@H](CCCCN)NC(=O)[C@H](C)NC(=O)[C@H](C)NC(=O)[C@H](CCC(N)=O)NC(=O)CNC(=O)[C@H](CCC(=O)O)NC(=O)[C@H](CC(C)C)NC(=O)[C@H](Cc1ccc(O)cc1)NC(=O)[C@H](CO)NC(=O)[C@H](CO)NC(=O)[C@@H](NC(=O)[C@H](CC(=O)O)NC(=O)[C@H](CO)NC(=O)[C@@H](NC(=O)[C@H](Cc1ccccc1)NC(=O)[C@@H](NC(=O)CNC(=O)[C@H](CCC(=O)O)NC(=O)[C@H](C)NC(=O)[C@@H](N)Cc1c[nH]cn1)[C@@H](C)O)[C@@H](C)O)C(C)C)C(=O)N[C@@H](C)C(=O)N[C@@H](Cc1c[nH]c2ccccc12)C(=O)N[C@@H](CC(C)C)C(=O)N[C@H](C(=O)N[C@@H](CCCCN)C(=O)NCC(=O)N[C@@H](CCCN=C(N)N)C(=O)NCC(=O)O)C(C)C has an EC50 of > 1 µM (Gastric inhibitory polypeptide receptor (Mus musculus, UniProt Q0P543); reporter gene, agonist, luciferase).
O=C(CCn1cc(CCN2CCN(c3cc4c(cc3F)c(=O)c(C(=O)O)cn4C3CC3)CC2)nn1)Nc1ccc(S[C@@H]2O[C@H](CO)[C@H](O)[C@H](O)[C@H]2O)cc1 gave a Ki of 3.19 µM (lecA; ligand displacement, FP).
With CNc1nc(I)nc2c1ncn2[C@H]1C[C@H](OP(=O)(O)O)[C@]2(COP(=O)(O)O)C[C@H]12 the Kb was 0.0054 µM (P2Y purinoceptor 1 (Rattus norvegicus, UniProt P49651); calcium signal, antagonist).
For Cc1cnc(-c2ccc(-c3ccc(NC(=O)Nc4c(F)cc(F)cc4F)cc3F)c3c2C(=O)NC3)[nH]1, the IC50 was 0.0415 µM (Serine/threonine-protein kinase 24 (STK24, Homo sapiens, UniProt Q9Y6E0); enzyme activity, inhibitor).
COc1ccccc1COc1ccc2c(c1)N(S(=O)(=O)c1cccc(C(F)(F)F)c1)CC2 gave an IC50 of 0.2 µM (RORC; ligand displacement, radioligand).
With CNc1ccc(C(=O)OC)cc1-n1cnc(-c2ccc(C(F)(F)F)cc2)c1 the EC50 was > 100 µM (Toll-like receptor 1/2; reporter gene, agonist).
O=S(=O)(c1cccc(C(F)(F)F)c1)N1CCc2ccc(OCc3c(Cl)cccc3Cl)cc21 gave an IC50 of 0.13 µM (RORC; ligand displacement, radioligand).
CCn1c(-c2nc3ccc(C(=O)N4CCCC(N)C4)cc3n2C)cc2ccccc21 (centres unmarked) gave an EC50 of > 15.8 µM (Muscarinic acetylcholine receptor M2 (CHRM2, Homo sapiens, UniProt P08172); calcium signal, agonist).
